Measurements published in ChEMBL document CHEMBL1143930, “S-Euglobals: biomimetic synthesis, antileishmanial, antimalarial, and antimicrobial activities” (Bioorg Med Chem, 2008).
Values after ≈ are worked out from the molar mass of the structure shown. Active and inactive are the calls of the source. No cut-off for these calls is given here.

Key:
[1] = test system: Plasmodium falciparum; test: Antimalarial activity against chloroquine-sensitive Plasmodium falciparum D6 by LDH release assay; format: functional, organism-based
Method in brief: (§1)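 Infected red cells (W2 or D6), 2% parasitemia, 2% hematocrit, in RPMI 1640 with 10% human serum and 60 µg/mL amikacin, exposed to serial sample dilutions. Incubated 72 h at 37 C under 90% N2/5% O2/5% CO2. Parasite LDH measured with Malstat reagent (30 min, room temperature), then NBT/PES 1 h in dark, stopped with 5% acetic acid, read at 650 nm. IC50 from dose-response curves.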

[2] = test system: Plasmodium falciparum; test: Antimalarial activity against chloroquine-resistant Plasmodium falciparum W2 by LDH release; format: functional, organism-based; method in brief: as §1
[3] = test system: Leishmania donovani; test: Antileishmanial activity against Leishmania donovani promastigotes after 48 hrs by Alamar blue assay; format: functional, organism-based
Method in brief: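 L. donovani promastigotes were grown in RPMI 1640 with 10% fetal calf serum at 26 C. A 3-day-old culture was diluted to 5 × 10^5 promastigotes/mL, and drug dilutions were made directly in the cell suspension. After 48 h at 26 C, growth was read by Alamar Blue fluorescence (ex 544/em 590 nm). IC50 and IC90 came from percent growth versus concentration curves.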

[4] = test system: SK-MEL; test: Cytotoxicity against human SKMEL cells by neutral red assay up to 25 ug/mL; format: functional, cell-based
Method in brief: (§2)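 Cells were seeded at 25,000 per well and incubated 24 h. Test samples were added at a range of concentrations, followed by a further 48 h incubation. Viable cells were quantified by Neutral Red uptake, and IC50 was read from dose curves of percent growth versus concentration.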

[5] = test system: Vero; test: Cytotoxicity against african green monkey Vero cells by neutral red assay up to 25 ug/mL; format: cell-based; settings: chlorocebus sabaeus; method in brief: as §2
[6] = test system: Cryptococcus neoformans; test: Antifungal activity against Cryptococcus neoformans; format: functional, organism-based
Method in brief: (§3)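 Modified NCCLS broth microdilution. Samples in DMSO were serially diluted in 0.9% saline and tested in duplicate. Inocula were matched to the 0.5 McFarland standard by absorbance at 630 nm, then diluted in broth. Growth, solvent and media controls were included. Plates were read at 630 nm before and after incubation, and IC50 was taken from percent growth versus concentration.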

[7] = test system: Candida albicans; test: Antifungal activity against Candida albicans; format: functional, organism-based; method in brief: as §3
[8] = Cytotoxicity against pig LLC-PK11 cells by neutral red assay up to 25 ug/mL; format: cell-based, Sus scrofa; method in brief: as §2
[9] = test system: Aspergillus fumigatus; test: Antifungal activity against Aspergillus fumigatus; format: functional, organism-based; method in brief: as §3
[10] = test system: KB; test: Cytotoxicity against human KB cells by neutral red assay up to 25 ug/mL; format: functional, cell-based; method in brief: as §2
[11] = test system: BT-549; test: Cytotoxicity against human BT549 cells by neutral red assay up to 25 ug/mL; format: functional, cell-based; method in brief: as §2
[12] = test system: SK-OV-3; test: Cytotoxicity against human SK-OV3 cells by neutral red assay up to 25 ug/mL; format: functional, cell-based; method in brief: as §2
[13] = test system: KB; test: Cytotoxicity against human KB cells by neutral red assay; format: functional, cell-based; method in brief: as §2
[14] = test system: BT-549; test: Cytotoxicity against human BT549 cells by neutral red assay; format: functional, cell-based; method in brief: as §2
[15] = Cytotoxicity against pig LLC-PK11 cells by neutral red assay; format: cell-based; settings: Sus scrofa; method in brief: as §2
[16] = test system: Vero; test: Cytotoxicity against african green monkey Vero cells by neutral red assay; format: cell-based; settings: chlorocebus sabaeus; method in brief: as §2
[17] = test system: SK-OV-3; test: Cytotoxicity against human SK-OV3 cells by neutral red assay; format: functional, cell-based; method in brief: as §2
[18] = test system: Staphylococcus aureus; test: Antibacterial activity against methicillin-resistant Staphylococcus aureus; format: functional, organism-based
Method in brief: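 Modified NCCLS broth microdilution. Samples in DMSO serially diluted in 0.9% saline, tested in duplicate. Inoculum set against 0.5 McFarland standard by absorbance at 630 nm, then diluted in broth. Growth, solvent and media controls included. Plates read at 630 nm before and after incubation. IC50 from percent growth vs concentration; MIC = lowest concentration with no detectable growth.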

[19] = test system: SK-MEL; test: Cytotoxicity against human SKMEL cells by neutral red assay; format: functional, cell-based; method in brief: as §2

Structure (SMILES)	IC50 [3] [µg/mL]	Activity [3]	Activity [4]	Activity [5]	Activity [6]	Activity [7]	Activity [8]	Activity [9]	Activity [10]	Activity [12]	IC50 [14] [µg/mL]	further results
C[C@@H]1CC[C@H]2[C@@H](C)C(=O)O[C@@H]3O[C@@]4(C)CC[C@@H]1[C@]32OO4 [ARTEMISININ]	–	–	–	–	–	–	–	–	–	–	–	IC50 [1]: 0.014 µg/mL (≈ 0.0496 µM); IC50 [2]: 0.0075 µg/mL (≈ 0.0266 µM)
C[C@@H]1[C@H](O)[C@@H](C)/C=C/C=C/C=C/C=C/C=C/C=C/C=C/[C@H](O[C@@H]2O[C@H](C)[C@@H](O)[C@H](N)[C@@H]2O)C[C@@H]2O[C@](O)(C[C@@H](O)C[C@@H](O)[C@H](O)CC[C@@H](O)C[C@@H](O)CC(=O)O[C@H]1C)C[C@H](O)[C@H]2C(=O)O [AMPHOTERICIN B]	0.19 (≈ 0.206 µM)	–	–	–	–	–	–	–	–	–	–	IC90 [3]: 0.36 µg/mL (≈ 0.39 µM)
CC(C)CC(=O)c1c(O)c2c(c(C(=O)CC(C)C)c1O)O[C@@]1(C)[C@@H](C2)C[C@H]2C[C@@H]1C2(C)C	–	inactive	inactive	Not Active	inactive	inactive	Not Active	inactive	inactive	inactive	–	Activity [11]: inactive
N=C(N)c1ccc(OCCCCCOc2ccc(C(=N)N)cc2)cc1 [PENTAMIDINE]	1.2 (≈ 3.52 µM)	–	–	–	–	–	–	–	–	–	–	IC90 [3]: 6 µg/mL (≈ 17.6 µM)
CC(C)CC(=O)c1c(O)c2c(c(C(=O)CC(C)C)c1O)O[C@]1(CC2)CC[C@@H]2C[C@H]1C2(C)C	–	inactive	inactive	Not Active	inactive	inactive	Not Active	inactive	inactive	inactive	–	Activity [11]: inactive
CC1(C)[C@H]2[C@@H]1CC[C@@H]1Cc3c(O)c(C=O)c(O)c(C=O)c3O[C@@]12C	20 (≈ 60.5 µM)	–	inactive	Not Active	inactive	inactive	Not Active	inactive	–	inactive	> 25	IC90 [3]: 40 µg/mL (≈ 121 µM); IC50 [13]: 20 µg/mL (≈ 60.5 µM)
CC(C)CC(=O)c1c(O)c2c(c(C(=O)CC(C)C)c1O)O[C@]1(C)C[C@@H]3[C@H](C[C@@H]1C2)C3(C)C	–	inactive	inactive	Not Active	inactive	inactive	Not Active	inactive	inactive	inactive	–	Activity [11]: inactive
CC(C)CC(=O)c1c(O)c(C=O)c(O)c2c1O[C@@]1(CCO)[C@@H](C2)C[C@H]2C[C@@H]1C2(C)C	32 (≈ 76.8 µM)	–	inactive	–	inactive	inactive	–	inactive	–	–	> 25	IC50 [13]: > 25 µg/mL; IC50 [15]: > 25 µg/mL; IC50 [16]: > 25 µg/mL; IC50 [17]: > 25 µg/mL; IC50 [18]: 5 µg/mL (≈ 12 µM)
CC(C)CC(=O)c1c(O)c2c(c(C(=O)CC(C)C)c1O)O[C@@]1(CO)[C@@H](C2)C[C@H]2C[C@@H]1C2(C)C	24 (≈ 52.3 µM)	–	inactive	–	inactive	inactive	Not Active	inactive	inactive	inactive	25 (≈ 54.5 µM)	IC50 [16]: > 25 µg/mL
CC(C)CC(=O)c1c(O)c(C=O)c(O)c2c1O[C@@]1(CO)[C@@H](C2)C[C@H]2C[C@@H]1C2(C)C	30 (≈ 74.5 µM)	–	inactive	Not Active	inactive	inactive	Not Active	inactive	inactive	inactive	22.5 (≈ 55.9 µM)	IC50 [18]: 10 µg/mL (≈ 24.8 µM)
CC(C)CC(=O)c1c(O)c(C=O)c2c(c1O)C[C@H]1C[C@H]3C[C@H](C3(C)C)[C@@]1(C)O2 [EUGLOBAL G2]	3.6 (≈ 9.31 µM)	–	–	–	–	–	–	–	–	–	–	–
CC(C)CC(=O)c1c(O)c2c(c(C(=O)CC(C)C)c1O)O[C@@]1(CC2)[C@H]2CC[C@H](C2)C1(C)C	–	inactive	inactive	Not Active	inactive	inactive	Not Active	inactive	inactive	inactive	–	Activity [11]: inactive
CC(C)CC(=O)c1c(O)c(C=O)c2c(c1O)C[C@H]1C[C@H]3C[C@H](C3(C)C)[C@@]1(CO)O2	18 (≈ 44.7 µM)	–	inactive	Not Active	inactive	inactive	Not Active	inactive	inactive	inactive	23 (≈ 57.1 µM)	IC90 [3]: 39 µg/mL (≈ 96.9 µM); IC50 [18]: 2.5 µg/mL (≈ 6.21 µM)
CC(C)CC(=O)c1c(O)c(C=O)c2c(c1O)C[C@H]1C[C@H]3C[C@H](C3(C)C)[C@@]1(CCO)O2	9.5 (≈ 22.8 µM)	–	–	–	inactive	inactive	–	inactive	–	–	18.5 (≈ 44.4 µM)	IC90 [3]: 33 µg/mL (≈ 79.2 µM); IC50 [13]: 20 µg/mL (≈ 48 µM); IC50 [15]: 25 µg/mL (≈ 60 µM); IC50 [16]: 20 µg/mL (≈ 48 µM); IC50 [17]: 25 µg/mL (≈ 60 µM); IC50 [18]: 1 µg/mL (≈ 2.4 µM); MIC [18]: 5 µg/mL (≈ 12 µM); IC50 [19]: 25 µg/mL (≈ 60 µM)
CC(C)CC(=O)c1c(O)c2c(c(C(=O)CC(C)C)c1O)O[C@@]1(CCO)[C@@H](C2)C[C@H]2C[C@@H]1C2(C)C	–	inactive	inactive	Not Active	inactive	inactive	Not Active	inactive	inactive	inactive	> 25	–
CC(C)CC(=O)c1c(O)c(C=O)c2c(c1O)C[C@H]1CC[C@H]3[C@H](C3(C)C)[C@@]1(C)O2	2.4 (≈ 6.21 µM)	–	inactive	Not Active	inactive	inactive	–	inactive	inactive	–	> 25	IC90 [3]: 8 µg/mL (≈ 20.7 µM); IC50 [15]: > 25 µg/mL; IC50 [17]: > 25 µg/mL
O=C(O)c1cn(C2CC2)c2cc(N3CCNCC3)c(F)cc2c1=O [CIPROFLOXACIN]	–	–	–	–	–	–	–	–	–	–	–	MIC [18]: 0.25 µg/mL (≈ 0.754 µM)
CC1(C)[C@H]2C[C@@H]3Cc4c(O)c(C=O)c(O)c(C=O)c4O[C@]3(CCO)[C@@H]1C2	22 (≈ 61 µM)	–	inactive	Not Active	inactive	inactive	Not Active	inactive	inactive	inactive	–	Activity [11]: inactive
CC(C)CC(=O)c1c(O)c2c(c(C(=O)CC(C)C)c1O)O[C@@]1(C)[C@H](CC[C@H]3[C@@H]1C3(C)C)C2	–	inactive	inactive	Not Active	inactive	inactive	Not Active	inactive	inactive	inactive	–	Activity [11]: inactive
CC1(C)[C@H]2C[C@@H]3Cc4c(O)c(C=O)c(O)c(C=O)c4O[C@]3(CO)[C@@H]1C2	–	inactive	–	Not Active	inactive	inactive	Not Active	inactive	–	inactive	25 (≈ 72.2 µM)	IC50 [19]: 25 µg/mL (≈ 72.2 µM)
COc1cccc2c1C(=O)c1c(O)c3c(c(O)c1C2=O)C[C@@](O)(C(=O)CO)C[C@@H]3O[C@H]1C[C@H](N)[C@H](O)[C@H](C)O1 [DOXORUBICIN]	–	–	–	–	–	–	–	–	–	–	0.6 (≈ 1.1 µM)	IC50 [13]: 0.9 µg/mL (≈ 1.66 µM); IC50 [15]: 0.5 µg/mL (≈ 0.92 µM); IC50 [17]: 0.75 µg/mL (≈ 1.38 µM); IC50 [19]: 0.6 µg/mL (≈ 1.1 µM)
